Results taken from ChEMBL document CHEMBL4689842, “EUbOPEN Chemogenomics Library wave 1” (2021).

Tested on: Fibroblast
Experiment: Multiplex assay against human fibroblast
Assay type: toxicity, cell-based
Summary of the method: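 With compound added, live cells were imaged on a CQ1 microscope at 37°C and 5% CO2; staining with Hoechst33342, BioTracker Green Microtubule Cytoskeleton Dye, MitoTracker Red and Annexin V Alexa Fluor 680 had been done at seeding. The CellPathfinder machine-learning gating scheme split cells into Hoechst high-intensity objects or normal cells, normal cells into healthy, pyknosed or fragmented nuclei, and pyknosed cells into mitotic or apoptotic. The tubulin, mitochondrial-mass and membrane-permeability phenotypes are per cents of healthy-nucleus cells.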

[1] = 12 h, 1 µM, compound concentration 1 uM, replicate 1
[2] = 12 h, 1 µM, compound concentration 1 uM, replicate 2
[3] = 12 h, 10 µM, compound concentration 10 uM, replicate 1
[4] = 12 h, 10 µM, compound concentration 10 uM, replicate 2
[5] = 24 h, 1 µM, compound concentration 1 uM, replicate 1
[6] = 24 h, 1 µM, compound concentration 1 uM, replicate 2
[7] = 24 h, 10 µM, compound concentration 10 uM, replicate 1
[8] = 24 h, 10 µM, compound concentration 10 uM, replicate 2
[9] = 48 h, 1 µM, compound concentration 1 uM, replicate 1
[10] = 48 h, 1 µM, compound concentration 1 uM, replicate 2
[11] = 48 h, 10 µM, compound concentration 10 uM, replicate 1
[12] = 48 h, 10 µM, compound concentration 10 uM, replicate 2

SMILES: CN1CCC(=C2c3ccccc3CC(=O)c3sccc32)CC1.O=C(O)/C=C/C(=O)O [KETOTIFEN FUMARATE]
- Population Apoptotic (%) [1]: 61%
- Population Fragmented Nuclei (%) [1]: 26%
- Population Healthy Nuclei (%) [1]: 41%
- Population Hoechst High Intensity Objects (%) [1]: 12%
- Population Membrane Permeable-Phenotype (%) [1]: 24%
- Population Mitochondria Different-Phenotype (%) [1]: 3%
- Population Mitotic Cells (%) [1]: 38%
- Population Normal (%) [1]: 87%
- Population Pyknosed Nuclei (%) [1]: 32%
- Population Tubulin-Different-Phenotype (%) [1]: 37%
- Total Cell Count [1]: 149
- Population Apoptotic (%) [2]: 75%
- Population Fragmented Nuclei (%) [2]: 6%
- Population Healthy Nuclei (%) [2]: 87%
- Population Hoechst High Intensity Objects (%) [2]: 5%
- Population Membrane Permeable-Phenotype (%) [2]: 10%
- Population Mitochondria Different-Phenotype (%) [2]: 12%
- Population Mitotic Cells (%) [2]: 25%
- Population Normal (%) [2]: 94%
- Population Pyknosed Nuclei (%) [2]: 6%
- Population Tubulin-Different-Phenotype (%) [2]: 9%
- Total Cell Count [2]: 56
- Population Apoptotic (%) [3]: 73%
- Population Fragmented Nuclei (%) [3]: 21%
- Population Healthy Nuclei (%) [3]: 51%
- Population Hoechst High Intensity Objects (%) [3]: 16%
- Population Membrane Permeable-Phenotype (%) [3]: 6%
- Population Mitochondria Different-Phenotype (%) [3]: 23%
- Population Mitotic Cells (%) [3]: 26%
- Population Normal (%) [3]: 83%
- Population Pyknosed Nuclei (%) [3]: 26%
- Population Tubulin-Different-Phenotype (%) [3]: 84%
- Total Cell Count [3]: 168
- Population Apoptotic (%) [4]: 33%
- Population Fragmented Nuclei (%) [4]: 2%
- Population Healthy Nuclei (%) [4]: 75%
- Population Hoechst High Intensity Objects (%) [4]: 1%
- Population Membrane Permeable-Phenotype (%) [4]: 15%
- Population Mitochondria Different-Phenotype (%) [4]: 90%
- Population Mitotic Cells (%) [4]: 66%
- Population Normal (%) [4]: 98%
- Population Pyknosed Nuclei (%) [4]: 22%
- Population Tubulin-Different-Phenotype (%) [4]: 95%
- Total Cell Count [4]: 67
- Population Apoptotic (%) [5]: 63%
- Population Fragmented Nuclei (%) [5]: 25%
- Population Healthy Nuclei (%) [5]: 45%
- Population Hoechst High Intensity Objects (%) [5]: 12%
- Population Membrane Permeable-Phenotype (%) [5]: 16%
- Population Mitochondria Different-Phenotype (%) [5]: 6%
- Population Mitotic Cells (%) [5]: 36%
- Population Normal (%) [5]: 88%
- Population Pyknosed Nuclei (%) [5]: 28%
- Population Tubulin-Different-Phenotype (%) [5]: 38%
- Total Cell Count [5]: 150
- Population Apoptotic (%) [6]: 100%
- Population Fragmented Nuclei (%) [6]: 8%
- Population Healthy Nuclei (%) [6]: 86%
- Population Hoechst High Intensity Objects (%) [6]: 7%
- Population Membrane Permeable-Phenotype (%) [6]: 9%
- Population Mitochondria Different-Phenotype (%) [6]: 10%
- Population Mitotic Cells (%) [6]: 0%
- Population Normal (%) [6]: 92%
- Population Pyknosed Nuclei (%) [6]: 5%
- Population Tubulin-Different-Phenotype (%) [6]: 4%
- Total Cell Count [6]: 64
- Population Apoptotic (%) [7]: 75%
- Population Fragmented Nuclei (%) [7]: 33%
- Population Healthy Nuclei (%) [7]: 51%
- Population Hoechst High Intensity Objects (%) [7]: 16%
- Population Membrane Permeable-Phenotype (%) [7]: 17%
- Population Mitochondria Different-Phenotype (%) [7]: 28%
- Population Mitotic Cells (%) [7]: 25%
- Population Normal (%) [7]: 83%
- Population Pyknosed Nuclei (%) [7]: 15%
- Population Tubulin-Different-Phenotype (%) [7]: 83%
- Total Cell Count [7]: 189
- Population Apoptotic (%) [8]: 59%
- Population Fragmented Nuclei (%) [8]: 6%
- Population Healthy Nuclei (%) [8]: 66%
- Population Hoechst High Intensity Objects (%) [8]: 2%
- Population Membrane Permeable-Phenotype (%) [8]: 22%
- Population Mitochondria Different-Phenotype (%) [8]: 98%
- Population Mitotic Cells (%) [8]: 40%
- Population Normal (%) [8]: 97%
- Population Pyknosed Nuclei (%) [8]: 27%
- Population Tubulin-Different-Phenotype (%) [8]: 88%
- Total Cell Count [8]: 80
- Population Apoptotic (%) [9]: 61%
- Population Fragmented Nuclei (%) [9]: 34%
- Population Healthy Nuclei (%) [9]: 52%
- Population Hoechst High Intensity Objects (%) [9]: 16%
- Population Membrane Permeable-Phenotype (%) [9]: 20%
- Population Mitochondria Different-Phenotype (%) [9]: 2%
- Population Mitotic Cells (%) [9]: 38%
- Population Normal (%) [9]: 83%
- Population Pyknosed Nuclei (%) [9]: 12%
- Population Tubulin-Different-Phenotype (%) [9]: 34%
- Total Cell Count [9]: 170
- Population Apoptotic (%) [10]: 40%
- Population Fragmented Nuclei (%) [10]: 28%
- Population Healthy Nuclei (%) [10]: 64%
- Population Hoechst High Intensity Objects (%) [10]: 10%
- Population Membrane Permeable-Phenotype (%) [10]: 18%
- Population Mitochondria Different-Phenotype (%) [10]: 0%
- Population Mitotic Cells (%) [10]: 60%
- Population Normal (%) [10]: 89%
- Population Pyknosed Nuclei (%) [10]: 6%
- Population Tubulin-Different-Phenotype (%) [10]: 32%
- Total Cell Count [10]: 86
- Population Apoptotic (%) [11]: 87%
- Population Fragmented Nuclei (%) [11]: 41%
- Population Healthy Nuclei (%) [11]: 53%
- Population Hoechst High Intensity Objects (%) [11]: 31%
- Population Membrane Permeable-Phenotype (%) [11]: 16%
- Population Mitochondria Different-Phenotype (%) [11]: 9%
- Population Mitotic Cells (%) [11]: 12%
- Population Normal (%) [11]: 68%
- Population Pyknosed Nuclei (%) [11]: 4%
- Population Tubulin-Different-Phenotype (%) [11]: 68%
- Total Cell Count [11]: 260
- Population Apoptotic (%) [12]: 0%
- Population Fragmented Nuclei (%) [12]: 34%
- Population Healthy Nuclei (%) [12]: 64%
- Population Hoechst High Intensity Objects (%) [12]: 23%
- Population Membrane Permeable-Phenotype (%) [12]: 13%
- Population Mitochondria Different-Phenotype (%) [12]: 5%
- Population Mitotic Cells (%) [12]: 100%
- Population Normal (%) [12]: 76%
- Population Pyknosed Nuclei (%) [12]: 1%
- Population Tubulin-Different-Phenotype (%) [12]: 86%
- Total Cell Count [12]: 176
